The values that follow come from PubChem BioAssay AID588419 (The Scripps Research Institute Molecular Screening Center, 2011).

This assay addresses Protein-arginine deiminase type-4 (Homo sapiens) (UniProt Q9UM07). Kind of assay: PAD4 enzyme inhibition potency, late-stage follow-up, biochemical, BAEE substrate, citrulline absorbance, 0-6 µM range (AID 588419). The conditions noted are these: recombinant PAD4, BAEE citrulline colorimetric absorbance. The gist of the method: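 Material: recombinant PAD4; amount: 0.2 µM PAD4; buffer or medium: Tris-HCl pH 7.6, CaCl2, DTT; compound dosing: Seven-point compound series spanning 0 to 6 µM; schedule: 15 min preincubation plus 15 min reaction, 37 °C; signal: absorbance at 540 nm; read-out: IC50 from citrulline formation, quantified via citrulline standard curve; repeats: duplicate dose-response curves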

Active and inactive are the calls of the source.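 The calls were made as follows: active = IC50 at or below 1000 nM for PAD4 enzyme inhibition; inactive = IC50 above 1000 nM.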

Protein-arginine deiminase type-4 (Homo sapiens), sequence (Q9UM07 whole entry, looked up): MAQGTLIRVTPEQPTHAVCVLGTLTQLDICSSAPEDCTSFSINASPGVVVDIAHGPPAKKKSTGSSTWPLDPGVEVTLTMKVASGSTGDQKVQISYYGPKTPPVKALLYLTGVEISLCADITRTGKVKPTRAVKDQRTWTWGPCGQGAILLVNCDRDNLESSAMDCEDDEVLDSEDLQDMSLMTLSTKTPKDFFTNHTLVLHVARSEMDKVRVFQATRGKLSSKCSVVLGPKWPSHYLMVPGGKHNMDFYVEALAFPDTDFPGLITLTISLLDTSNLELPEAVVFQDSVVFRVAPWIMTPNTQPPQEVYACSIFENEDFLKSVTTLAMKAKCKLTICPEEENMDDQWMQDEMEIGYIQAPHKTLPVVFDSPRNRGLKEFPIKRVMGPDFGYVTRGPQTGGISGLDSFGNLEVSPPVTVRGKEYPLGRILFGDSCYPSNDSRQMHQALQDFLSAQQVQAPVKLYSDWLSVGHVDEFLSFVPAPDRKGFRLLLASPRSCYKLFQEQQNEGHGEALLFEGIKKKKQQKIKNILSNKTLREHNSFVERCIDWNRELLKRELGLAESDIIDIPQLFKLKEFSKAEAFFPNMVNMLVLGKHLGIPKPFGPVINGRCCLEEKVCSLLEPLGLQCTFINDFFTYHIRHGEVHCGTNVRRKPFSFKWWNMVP

On to `COC1=C(I)C(=O)c2nc(C#N)ccc2C1=O`, for which the IC50 entry was “inactive”.
